EBNA-1 inh: blocks EBNA-1 binding to DNA. EBNA-1 DNA binding, fluorescence polarization. 0.34% of 300,000 active. AID 1950. inhibition, % at 14.8 µM; in the data active = inhibition above about 28%
HCV NS3 hel inh: blocks Hepatitis C virus NS3 helicase unwinding; NS3 helicase DNA unwinding, Cy5 molecular beacon fluorescence; inhibition, % at 10.9 µM; 0.56% of 290,000 active;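 active = inhibition above the mean of all tested compounds plus 3 SD, set per campaign, cut at about 35% in these data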
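System: NS3 helicase fragment of HCV / Schedule: 1 h at 25 °C / Control set: DMSO alone as 0% and 110 µM thioflavine S as 100% / Reagent: Cy5/quencher beacon DNA duplex and ATP to start / Technique: Cy5 fluorescence / Replication: singlicate / Evaluation: % inhibition of end-to-start signal ratio versus controls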
HCV core dimer: blocks dimerization of HCV core protein; TR-FRET GST/Flag-core106 dimerization, 1536-well; inhibition, % at 5 µM; 0.33% of 300,000 active;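 active = inhibition above the mean of all tested compounds plus 3 SD, set per screening campaign, cut at about 45% in these data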
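System – GST-tagged and Flag-tagged HCV core protein residues 1-106 · Repeats – one well for each compound · Technique – TR-FRET 671 and 617 nm emission · Doses – one concentration, 5 µM, in 0.5% DMSO · Times – 4 h, 22.5 °C incubation · Also added – Eu donor and XL665 acceptor anti-tag antibodies · Measure – percent inhibition of core106 dimerization signal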
ZTA counter: counter-screen for EBNA-1 inhibitors: inhibitors of Epstein-Barr virus ZTA | inhibition, % at 11 µM | ZTA-DNA binding, fluorescence polarization | 0.15% of 320,000 active | P03206; in the data active = inhibition above about 33%
Target sequence (P03206 whole entry, looked up): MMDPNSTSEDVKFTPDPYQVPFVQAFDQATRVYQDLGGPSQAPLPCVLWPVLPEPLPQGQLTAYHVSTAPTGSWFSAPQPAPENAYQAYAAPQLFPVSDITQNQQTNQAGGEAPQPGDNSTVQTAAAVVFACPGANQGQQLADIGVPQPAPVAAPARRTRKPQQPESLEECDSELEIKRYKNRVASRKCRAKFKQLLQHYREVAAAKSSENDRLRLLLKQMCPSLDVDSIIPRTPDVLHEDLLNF
PP1 counter: PP1-alpha (human) inhibition in PP5 counter-screen; P62136; purified PP1alpha, OMFP fluorescence; inhibition, % at 6.7 µM; 0.9% of 320,000 active; AID 2235;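 active = inhibition above the mean inhibition of all tested compounds plus 3 SD, computed separately for each screening campaign, cut at about 15% in these data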
ZTA inh confirm: EBV ZTA DNA binding inhibition, confirmation | shares compounds with ZTA counter | Zta-ZRE DNA binding, fluorescence polarization | inhibition, % at 11.1 µM | 30% of 320 active;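 active = mean inhibition across triplicate runs above the hit threshold derived for the original primary screen, cut at about 33% in these data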
EBNA1 counter: blocks EBNA-1 DNA binding in ZTA counter-screen. shares compounds with ZTA counter. fluorescence polarization. inhibition, % at 14.8 µM. 320 tested, under 10 active; call rule not given here
PP1 inh confirm: confirmation of human PP1 phosphatase inhibitors; shares compounds with PP1 counter; purified PP1alpha, OMFP substrate fluorescence; inhibition, % at 6.7 µM; 52% of 1,900 active; AID 2358;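 active = mean PP1 inhibition above a set limit taken from the earlier primary screen, cut at about 15% in these data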
PP5 counter: PP5 phosphatase inhibition, counter-screen for PP1 inhibitors. purified PP5c, OMFP fluorescence. 4% of 1,900 active. shares compounds with PP1 counter. inhibition, % at 6.7 µM;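 active = mean PP5 inhibition over triplicate wells above about 9.5% taken from the earlier PP1 screen, limit read from the data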
Each line names hits and unclear results; the compound was inactive in the other large screens (follow-up assays come after a bar, where shown). Most compounds without a hit are left out; they make up all but 1.9% or so of the library.

C#CCOCCOCCOCCNc1nc(N2CCN(C(=O)CCCCCCCCCCNC(=O)[C@H]([C@@H](C)CC)n3cc(CCCCCN)nn3)CC2)nc(N2CCN(C(=O)CCCCCCCCCCNC(=O)[C@H]([C@@H](C)CC)n3cc(CCCCN=C(N)N)nn3)CC2)n1	ZTA counter 163, PP1 counter 70 (no result: HCV NS3 hel inh) | ZTA inh confirm 55 | EBNA1 counter inactive | PP1 inh confirm 45 | PP5 counter inactive
O=c1n(Cc2ccccc2Cl)nc2n1-c1ccccc1SC2	none
O=S(=O)(O)c1nc2ccccc2n1Cc1ccccc1	none
C#CCOCCOCCOCCNc1nc(N2CCN(C(=O)CCCCCCCCCCNC(=O)[C@H](CO)n3cc(CCCSC)nn3)CC2)nc(N2CCN(C(=O)CCCCCCCCCCNC(=O)[C@H](CCCN=C(N)N)n3cc(C[C@@H](C)CC)nn3)CC2)n1	ZTA counter 96, PP1 counter 46 (no result: HCV NS3 hel inh) | ZTA inh confirm 69 | EBNA1 counter inactive | PP1 inh confirm 30 | PP5 counter inactive
C#CCOCCOCCOCCNc1nc(N2CCN(C(=O)CCCCCCCCCCNC(=O)Cn3cc(CCCCCN)nn3)CC2)nc(N2CCN(C(=O)CCCCCCCCCCNC(=O)[C@H]([C@@H](C)CC)n3cc(CCCCN=C(N)N)nn3)CC2)n1	ZTA counter 61, PP1 counter 70 (no result: HCV NS3 hel inh) | ZTA inh confirm 48 | EBNA1 counter inactive | PP1 inh confirm 55 | PP5 counter inactive
CCOC(=O)c1c(CSc2ccc(CC)cc2)oc2ccc(O)c(CN(C)C)c12	ZTA counter 34, PP1 counter 18 | ZTA inh confirm inactive | EBNA1 counter inactive | PP1 inh confirm inactive | PP5 counter inactive
C#CCOCCOCCOCCNc1nc(N2CCN(C(=O)CCCCCCCCCCNC(=O)[C@H]([C@@H](C)CC)n3cc(CCCCN=C(N)N)nn3)CC2)nc(N2CCN(C(=O)CCCCCCCCCCNC(=O)[C@H](CCCCN)n3cc(C)nn3)CC2)n1	ZTA counter 56, PP1 counter 70 (no result: HCV NS3 hel inh) | ZTA inh confirm 68 | EBNA1 counter inactive | PP1 inh confirm 57 | PP5 counter inactive
Oc1ccccc1C1NN=C(c2ccccc2)S1 (stereo not given)	none
O=C(Nc1nccs1)c1ccc(-c2ccc(Cl)cc2)o1	none
CCn1c(SCC(N)=O)nc2sc3c(c2c1=O)CCCC3	none
O=C(Nc1cccc(-c2cn3ccccc3n2)c1)c1cc2ccccc2oc1=O	ZTA counter 36, PP1 counter 24 | ZTA inh confirm 35 | EBNA1 counter inactive | PP1 inh confirm 28 | PP5 counter inactive
COc1cc(C2c3sc(=O)[nH]c3SC3C(=O)N(c4ccc(Br)cc4)C(=O)C32)ccc1O (stereo not given)	none
C#CCOCCOCCOCCNc1nc(N2CCN(C(=O)CCCCCCCCCCNC(=O)Cn3cc(CCCCCN)nn3)CC2)nc(N2CCN(C(=O)CCCCCCCCCCNC(=O)[C@@H](CCSC)n3cc(CCO)nn3)CC2)n1	ZTA counter 80, PP1 counter 36 (no result: HCV NS3 hel inh) | ZTA inh confirm inactive | EBNA1 counter inactive | PP1 inh confirm 41 | PP5 counter inactive
C#CCOCCOCCOCCNc1nc(N2CCN(C(=O)CCCCCCCCCCNC(=O)Cn3cc(CCCCCN)nn3)CC2)nc(N2CCN(C(=O)CCCCCCCCCCNC(=O)Cn3cc(CCCCCN)nn3)CC2)n1	ZTA counter 49, PP1 counter 33 (no result: HCV NS3 hel inh) | ZTA inh confirm 38 | EBNA1 counter inactive | PP1 inh confirm inactive | PP5 counter inactive

Compound activity: PubChem BioAssay, The Scripps Research Institute Molecular Screening Center
